# Sampled rows, rich in hits. Any-hit rate of the full collection: about 0.99%.
# FN deposition inh = fibronectin deposition inhibition; 350,000 tested, 0.086% active; inhibition, % at 12.6 µM; AH1F fibroblasts, Alexa488-fibronectin deposition fluorescence, overnight;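 active = mean inhibition across replicates of 30% or more, regardless of how many single replicates reach that level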;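 also: positive control wells lacked labelled fibronectin entirely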
#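 Material: AH1F fibroblast monolayer depositing Alexa488-labelled fibronectin into matrix | Input: 10000 AH1F cells/well | Medium: DMEM plus 2% serum, read in PBS | Reagent: Alexa488-fibronectin, 24 nM final in well | Compound dosing: One dose per compound, pinned | Schedule: 1 h adhesion, overnight exposure | Measured by: Fluorescence at 485 nm excitation, 525 nm emission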
# GC-A act = GC-A (human) enzyme activation | HEK293 GC-A cells, cGMP TR-FRET, EC30 ANP; 0% at EC30 ANP, 100% saturating ANP | activation, % at 10 µM | 370,000 tested, 0.14% active; in the data active = activation above about 40%
# CaV13 FRET inh = Primary screen for inhibitors of IQ motif and Ca2+-dependent inactivation inhibitor domain binding in CACNA1D, Förster resonance energy transfer in living cells, …. HEK cells, CFP/YFP FRET ICDI-IQ, plate reader, 10 min; percent FRET-ratio fall versus neutral wells. inhibition, % at 12.3 µM. 340,000 tested, 0.098% active. AID 743397;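 active = mean replicate inhibition of at least 30% and at least 1% of replicates passing that level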;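 also: 0% = median of the neutral control wells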
# NSD2 inh = inhibitors of human histone methyltransferase NSD2; NSD2 peptide methylation, AlphaScreen, 120 min; inhibition, % at 12.5 µM; 310,000 tested, 0.54% active; AID 743445; in the data active = inhibition above about 50%
# NPR2 activator = GC-B (human) receptor activation. P20594. HEK293-GC-B cells, CNP EC30, cGMP TR-FRET; 0% at EC30 CNP, 100% saturating CNP. activation, % at 10 µM. 370,000 tested, 0.11% active;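 active = activation at 10 µM reaching about 35% in either raw or pattern-adjusted values, limit read from the data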
# Casp6 inh = inhibitors of human caspase-6; P55212; purified caspase-6, Z-VEID-R110 cleavage fluorescence; 350,000 tested, 0.53% active; inhibition, % at 12.5 µM;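 active = mean inhibition across replicates at least about 35%, with every replicate also reaching that limit, limit read from the data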;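 also: 0% = median of neutral control wells and 100% = no fluorescence left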
# Target sequence (P55212 24-179 limits assumed): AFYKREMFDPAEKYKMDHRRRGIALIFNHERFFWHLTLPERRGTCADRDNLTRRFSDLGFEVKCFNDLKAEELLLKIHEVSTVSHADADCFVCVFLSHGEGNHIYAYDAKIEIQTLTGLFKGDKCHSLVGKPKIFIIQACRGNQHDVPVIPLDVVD
# Target sequence (P55212 194-293 limits assumed): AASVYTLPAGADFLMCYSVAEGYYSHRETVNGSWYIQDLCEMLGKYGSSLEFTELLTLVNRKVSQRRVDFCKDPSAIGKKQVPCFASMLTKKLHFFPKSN
# * hit, by the source's call; · = no result given.
SMILES,FN deposition inh,GC-A act,CaV13 FRET inh,NSD2 inh,NPR2 activator,Casp6 inh
CNc1nc(C)c([N+](=O)[O-])c(Nc2ccc(OC)cc2)n1,5,5,-5,2,5,-2
O=C(CSc1nccc(=O)[nH]1)NCc1ccco1,3,-2,-16,·,5,42*
CCOC(=O)c1c(NC(=O)CSc2nnc(-c3ccc(OC)cc3)o2)sc2c1CCC2,·,-2,-5,1,-11,·
COCC#Cc1ccc2c(c1)O[C@@H](CN(C)Cc1ccccn1)[C@@H](C)CN([C@H](C)CO)S2(=O)=O,-3,·,·,·,·,-2
COc1ccc(-n2nnnc2SCC(=O)c2ccc(O)c(O)c2)cc1,·,0,-7,-1,-3,·
O=c1c(Cl)cc(Cl)nn1-c1ccccc1,14,47*,-3,·,1,3
O=C(O)c1ccc(-c2cccc(Cl)c2)o1,·,-1,-8,0,-3,3
CCOc1ccc(C2C(C(=O)c3ccc(C)o3)=C(O)C(=O)N2c2nc(C)c(C(=O)OC)s2)cc1 (stereo unspecified),-1,44*,-8,1,-9,·
Cc1nc2ccc(S(=O)(=O)Nc3ccc(-c4nc5cccnc5s4)cc3)cc2s1,2,-7,139*,·,-4,-1
COC(=O)C1=CC(=O)C=C(OC)[C@@]12Oc1cc(C)cc(OC)c1C2=O,·,79*,·,·,34,·
Cc1cccc(C)c1NS(=O)(=O)c1ccc(-c2ccc(=O)[nH]n2)o1,2,5,-5,-5,-6,41*
CCCCNC(=O)c1ccc2nc(-c3ccco3)c(-c3ccco3)nc2c1,-2,-13,-6,·,-11,72*
CC(=O)Nc1ccc(NC(=O)C(C)OC(=O)c2ccccc2NS(=O)(=O)c2cccs2)cc1 (stereo unspecified),1,-1,-6,-1,5,3
CN(C)c1ccc2c(c1)[C@@H]1C[C@@H](CC(=O)NCc3ccccn3)O[C@@H](CO)[C@@H]1O2,5,·,·,·,·,40*
COC(=O)c1ccc(-n2c(C)ccc2-c2ccccc2)cc1,·,-3,-8,5,-2,-1
CCCCc1nc2cc(C(=O)N3CCC[C@H]3CO)ccc2o1,-1,-1,-3,-5,0,-1
O=C(Cc1ccncc1)NCC[C@@H]1CC[C@@H](NC(=O)Nc2cccc(F)c2)[C@H](CO)O1,5,·,·,·,·,-3
O=C(O)C1C2C=CC(C2)C1C(=O)Nc1ccccc1Br (stereo unspecified),0,-2,-1,1,2,48*
Cc1ccc(-c2nc(CCNC(=O)c3ccco3)cs2)cc1,0,3,-4,-1,-1,-9
O=C(Cc1nc2ccccc2[nH]c1=O)c1ccccc1,0,4,58*,-1,-2,0
O=C(Nc1cccc(C(=O)N2CCOCC2)c1)c1ccc([N+](=O)[O-])cc1,3,0,-5,-5,0,42*
Cc1ccc(S(=O)(=O)N/N=C\c2ccc(C)o2)cc1,·,2,-10,3,0,41*
C[C@H](CO)N1C[C@H](C)[C@@H](CN(C)C(=O)Nc2cccc3ccccc23)Oc2c(cccc2N(C)C)C1=O,3,·,·,·,·,-5
O=C(Nc1cccc(NC(=O)c2ccc(Br)o2)n1)c1ccc(Br)o1,0,0,-5,9,1,·
CCn1cc(C(=O)O)c(=O)c2cc(F)c(N3CCN(C(=S)NC(=O)c4ccccc4Br)CC3)cc21,1,-5,-4,1,1,36*
SMILES,FN deposition inh,GC-A act,CaV13 FRET inh,NSD2 inh,NPR2 activator,Casp6 inh
Cc1ccc(C)c(NC(=S)Nc2cccnc2)c1,-4,3,-2,-1,2,-1
COc1cccc2sc3ccc(NCCC4CCCN4C)cc3c(=O)c12 (stereo unspecified),1,-3,-38,·,-2,-7
CS(=O)(=O)N1[C@@H]2c3ccc(-c4cccc(F)c4)c(=O)n3C[C@@H]2[C@@H](CO)[C@@H]1C(=O)NC1CCC1,·,·,·,·,·,-1
CCN(C(=O)COC(=O)/C=C/c1ccc(F)cc1)C1CCCCC1,-3,0,-6,0,4,2
C[C@H](CO)N1C[C@H](C)[C@H](CN(C)C(=O)c2ccccc2F)Oc2cc(-c3ccc(F)cc3)ccc2S1(=O)=O,-9,·,·,·,·,-3
CCOC(=O)C1CCCN(C2=C(NS(=O)(=O)c3ccc(Br)cc3)C(=O)c3ccccc3C2=O)C1 (stereo unspecified),12,-1,-7,46,-4,·
COc1cccc(N(C(=O)CCl)C(C(=O)NCCc2ccccc2)c2cccs2)c1 (stereo unspecified),19,-5,-11,-5,-9,·
NC(=O)C1CCN(C(=S)c2ccc(-c3ccc(Br)cc3)o2)CC1,0,45*,-5,-10,47*,-2
COC(=O)c1ccc(C)c(NC(=O)CSc2sc3c(O)cc(=O)[nH]c3c2C#N)c1,-1,1,-3,28,-6,54*
O=C(CSc1nnc(Nc2ccccc2F)s1)NCc1ccco1,·,5,·,-6,-9,·
CCOC(=O)c1c(-c2ccc(C)o2)csc1NC(=S)NC(=O)c1ccccc1Br,·,18,-8,0,37*,·
CCCc1nn(C)c2c(=O)[nH]c(-c3cc(S(=O)(=O)Nc4ccc(NC(C)=O)cc4)ccc3OCC)nc12,5,41*,-6,-2,55*,0
COc1cc2c(cc1OC)C(=O)C(Br)CC2 (stereo unspecified),·,·,·,140*,·,·
C[C@@H]1CCCCO[C@@H](CN(C)C(=O)Nc2ccc(F)cc2)[C@@H](C)CN([C@@H](C)CO)C(=O)c2cc(NC(=O)Cc3ccccc3)ccc2O1,·,·,·,·,·,0
Cc1cc(N)n(-c2ccc(Oc3ccccc3)c(S(=O)(=O)O)c2)n1,1,-1,-4,38,2,38*
O=c1[nH]c(N2CCOCC2)cc2ccccc12,2,0,-4,·,-3,96*
CCC(=O)N1C(C(=O)NCc2ccc(OC)cc2)CSC1c1ccc(OC)cc1 (stereo unspecified),10,1,45*,·,-3,3
O=C(CCN1CCC2CCC(C2)C1)c1ccccc1 (stereo unspecified),-11,53*,-7,0,-6,0

# Compound activity from PubChem BioAssay.
